Reference: ChEMBL document CHEMBL1137220, “2-(2-(dimethylaminomethyl)phenoxy)-5-iodophenylamine: an improved serotonin transporter imaging agent” (J Med Chem, 2004)

How the values were obtained:
[1] = Biodistribution in rat liver was determined after 6 hours of intravenous administration of the compound; [125I]- is used as radioactive isotope; assay type: ADME, organism-based; settings: in vivo
Outline: (§1)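 Rats under ether anesthesia, three per group, received 10 μCi tracer in 0.2 mL saline into the femoral vein. They were killed by cardiac excision under ether at each time point. Organs were removed, weighed and counted. Percent dose per organ was calculated against a 1%-of-injected-dose standard counted at the same time.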

[2] = Regional brain distribution in rat cortex was determined after 2 min of intravenous administration of the compound; [125I]- is used as radioactive isotope; assay type: ADME; settings: in vivo
Outline: (§2)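 Rats, three per group, injected with 10 μCi tracer in 0.2 mL saline via the femoral vein under ether anesthesia and killed by cardiac excision at the stated time. Cortex (frontal plus occipital), striatum, hippocampus, cerebellum and hypothalamus were dissected, weighed and gamma-counted. Values are % dose/g, calculated by comparison with counts of a 100-fold diluted aliquot of the injected dose.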

[3] = Regional brain distribution in rat cortex was determined after 60 min of intravenous administration of the compound; [125I]- is used as radioactive isotope; assay type: ADME; settings: in vivo, 1 h; outline: as §2
[4] = Regional brain distribution in rat cortex was determined after 240 min of intravenous administration of the compound; [125I]- is used as radioactive isotope; assay type: ADME; settings: in vivo, 4 h; outline: as §2
[5] = Regional brain distribution in rat cortex was determined after 11 hours of intravenous administration of the compound; [125I]- is used as radioactive isotope; assay type: ADME; settings: in vivo; outline: as §2
[6] = Regional brain distribution in rat cortex was determined after 24-hours of intravenous administration of the compound; [125I]- is used as radioactive isotope; assay type: ADME; settings: in vivo; outline: as §2
[7] = Distribution ratio in striatum and cerebellum was determined after 60 min of intravenous administration of the compound; [125I]- is used as radioactive isotope; assay type: ADME, tissue-based; settings: rat, 1 h
Outline: (§3)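 Rats, three per group, given 10 μCi tracer in 0.2 mL saline into the femoral vein under ether anesthesia, then killed by cardiac excision at the stated time. Brain regions were dissected, weighed and counted. Percent dose/g was calculated against a 1% diluted aliquot of the injected dose. The ratio is (region − cerebellum)/cerebellum on a % dose/g basis, with cerebellum as background.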

[8] = Distribution ratio in striatum and cerebellum was determined after 120 min of intravenous administration of the compound; [125I]- is used as radioactive isotope; assay type: ADME, tissue-based; settings: rat, 2 h; outline: as §3
[9] = Distribution ratio in hypothalamus and cerebellum was determined after 30 min of intravenous administration of the compound; [125I]- is used as radioactive isotope; assay type: ADME, tissue-based; settings: rat, 0.5 h; outline: as §3
[10] = Distribution ratio in hypothalamus and cerebellum was determined after 6 hours of intravenous administration of the compound; [125I]- is used as radioactive isotope; assay type: ADME, tissue-based; settings: rat; outline: as §3
[11] = Regional brain distribution in rat cerebellum was determined after 6 hours of intravenous administration of the compound; [125I]- is used as radioactive isotope; assay type: ADME, tissue-based; settings: in vivo; outline: as §2
[12] = Regional brain distribution in rat striatum was determined after 120 min of intravenous administration of the compound; [125I]- is used as radioactive isotope; assay type: ADME, tissue-based; settings: in vivo, 2 h; outline: as §2
[13] = Regional brain distribution in rat striatum was determined after 240 min of intravenous administration of the compound; [125I]- is used as radioactive isotope; assay type: ADME, tissue-based; settings: in vivo, 4 h; outline: as §2
[14] = Regional brain distribution in rat striatum was determined after 11 hours of intravenous administration of the compound; [125I]- is used as radioactive isotope; assay type: ADME, tissue-based; settings: in vivo; outline: as §2
[15] = Regional brain distribution in rat hypothalamus was determined after 30 min of intravenous administration of the compound; [125I]- is used as radioactive isotope; assay type: ADME, tissue-based; settings: in vivo, 0.5 h; outline: as §2
[16] = Regional brain distribution in rat hypothalamus was determined after 120 min of intravenous administration of the compound; [125I]- is used as radioactive isotope; assay type: ADME, tissue-based; settings: in vivo, 2 h; outline: as §2
[17] = Regional brain distribution in rat hypothalamus was determined after 240 min of intravenous administration of the compound; [125I]- is used as radioactive isotope; assay type: ADME, tissue-based; settings: in vivo, 4 h; outline: as §2
[18] = Regional brain distribution in rat hypothalamus was determined after 24 hours of intravenous administration of the compound; [125I]- is used as radioactive isotope; assay type: ADME, tissue-based; settings: in vivo; outline: as §2
[19] = Biodistribution in rat skin was determined after 2 min of intravenous administration of the compound; [125I]- is used as radioactive isotope; assay type: ADME, organism-based, Zone of skin; settings: in vivo
Outline: (§4)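 Rats, three per group, under ether anaesthesia, received 10 μCi of [¹²⁵I]-labelled tracer in 0.2 mL saline into the femoral vein. They were killed by cardiac excision under ether at each time point. Organs were removed, weighed and counted. Percent dose per organ was calculated against counts of a 1% aliquot of the injected dose (100-fold diluted) counted at the same time.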

[20] = Biodistribution in rat lung was determined after 30 min of intravenous administration of the compound; [125I]- is used as radioactive isotope; assay type: ADME, organism-based; settings: in vivo, 0.5 h; outline: as §1
[21] = Biodistribution in rat heart was determined after 30 min of intravenous administration of the compound; [125I]- is used as radioactive isotope; assay type: ADME, organism-based; settings: in vivo, 0.5 h; outline: as §1
[22] = Biodistribution in rat liver was determined after 30 min of intravenous administration of the compound; [125I]- is used as radioactive isotope; assay type: ADME, organism-based; settings: in vivo, 0.5 h; outline: as §1
[23] = Biodistribution in rat liver was determined after 60 min of intravenous administration of the compound; [125I]- is used as radioactive isotope; assay type: ADME, organism-based; settings: in vivo, 1 h; outline: as §1
[24] = Biodistribution in rat skin was determined after 240 min of intravenous administration of the compound; [125I]- is used as radioactive isotope; assay type: ADME, organism-based, Zone of skin; settings: in vivo, 4 h; outline: as §4
[25] = Biodistribution in rat skin was determined after 6 hours of intravenous administration of the compound; [125I]- is used as radioactive isotope; assay type: ADME, organism-based, Zone of skin; settings: in vivo; outline: as §4
[26] = Biodistribution in rat blood was determined after 240 min of intravenous administration of the compound; [125I]- is used as radioactive isotope; assay type: ADME, organism-based; settings: in vivo, 4 h; outline: as §1
[27] = Biodistribution in rat brain was determined after 120 min of intravenous administration of the compound; [125I]- is used as radioactive isotope; assay type: ADME, organism-based; settings: in vivo, 2 h; outline: as §1
[28] = Biodistribution in rat brain was determined after 240 min of intravenous administration of the compound; [125I]- is used as radioactive isotope; assay type: ADME, organism-based; settings: in vivo, 4 h; outline: as §1
[29] = Biodistribution in rat blood was determined after 11 hours of intravenous administration of the compound; [125I]- is used as radioactive isotope; assay type: ADME, organism-based; settings: in vivo; outline: as §1
[30] = Biodistribution in rat spleen was determined after 240 min of intravenous administration of the compound; [125I]- is used as radioactive isotope; assay type: ADME, organism-based; settings: in vivo, 4 h; outline: as §4
[31] = Biodistribution in rat blood was determined after 24 hours of intravenous administration of the compound; [125I]- is used as radioactive isotope; assay type: ADME, organism-based; settings: in vivo; outline: as §1
[32] = Biodistribution in rat brain was determined after 24 hours of intravenous administration of the compound; [125I]- is used as radioactive isotope; assay type: ADME, organism-based; settings: in vivo; outline: as §1
[33] = Biodistribution in rat heart was determined after 11 hours of intravenous administration of the compound; [125I]- is used as radioactive isotope; assay type: ADME, organism-based; settings: in vivo; outline: as §1
[34] = Biodistribution in rat liver was determined after 11 hours of intravenous administration of the compound; [125I]- is used as radioactive isotope; assay type: ADME, organism-based; settings: in vivo; outline: as §1
[35] = Biodistribution in rat thyroid was determined after 60 min of intravenous administration of the compound; [125I]- is used as radioactive isotope; assay type: ADME, organism-based, Thyroid gland; settings: in vivo, 1 h; outline: as §4
[36] = Biodistribution in rat muscle was determined after 24 hours of intravenous administration of the compound; [125I]- is used as radioactive isotope; assay type: ADME, organism-based, Muscle tissue; settings: in vivo; outline: as §4

## CN(C)Cc1ccccc1Oc1ccc(I)cc1N
[1]
  Dose: 3.59%
[2]
  Dose/g: 1.16%
[3]
  Dose/g: 0.95%
[4]
  Dose/g: 0.12%
[5]
  Dose/g: 0.01%
[6]
  Dose/g: 0.004%
[7]
  Dose/g: 1.51%
[8]
  Dose/g: 2.53%
[9]
  Dose/g: 1.06%
[10]
  Dose/g: 2.64%
[11]
  Dose/g: 0.027%
[12]
  Dose/g: 0.72%
[13]
  Dose/g: 0.24%
[14]
  Dose/g: 0.01%
[15]
  Dose/g: 1.3%
[16]
  Dose/g: 0.92%
[17]
  Dose/g: 0.32%
[18]
  Dose/g: 0.006%
[19]
  Dose: 4.45%
[20]
  Dose: 3.56%
[21]
  Dose: 0.32%
[22]
  Dose: 7.1%
[23]
  Dose: 5.79%
[24]
  Dose: 12.6%
[25]
  Dose: 15.5%
[26]
  Dose: 3.12%
[27]
  Dose: 1.08%
[28]
  Dose: 0.33%
[29]
  Dose: 2.52%
[30]
  Dose: 0.13%
[31]
  Dose: 0.7%
[32]
  Dose: 0.01%
[33]
  Dose: 0.06%
[34]
  Dose: 2.64%
[35]
  Dose: 0.41%
[36]
  Dose: 1.13%
